Measured values from ChEMBL document CHEMBL1125672, “2-acetylpyridine thiosemicarbazones. 13. Derivatives with antifilarial activity” (1991).

Tests used:
Type in all cases: functional
[1] = tested on: Acanthocheilonema viteae; test: anti-filarial Activity was measured against Acanthocheilonema viteae in jirds at 50 mg/kg/day(5 days) dose
In short: (§1)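 Jirds with established B. pahangi or A. viteae infections were given drug once daily for 5 days by subcutaneous injection, at the maximum tolerated dose and, where supply allowed, graded lower doses. Tolerance was first checked in noninfected jirds with a single 200 mg/kg oral or subcutaneous dose, watching 72 h for excessive weight loss or death. Macrofilarial suppression was the read-out.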

[2] = tested on: Brugia pahangi; test: anti-filarial Activity was measured against Brugia pahangi in jirds at 50 mg/kg/day(5 days) dose; in short: as §1
[3] = tested on: Onchocerca gutturosa; test: Mean motility score for treated Onchocerca gutturosa involving LLCMK2 feeder cells at a concentration of 1.21*10e-8M at 0.5 h
In short: (§2)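 One male O. gutturosa per well over LLCMK2 feeder cells in MEM with 10% heat-inactivated FCS, antibiotics and bicarbonate, 5% CO2; compound introduced in DMSO (≤0.016%, equal DMSO in controls). Motility scored 0 (immotile) to 10 (maximal control activity) every 30 min to 4.5 h, then at 1, 2, 3, 4 and 7 days.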

[4] = tested on: Onchocerca gutturosa; test: Mean motility score for treated Onchocerca gutturosa involving LLCMK2 feeder cells at a concentration of 1.21*10e-8M at 1.5 h; in short: as §2
[5] = tested on: Onchocerca gutturosa; test: Mean motility score for treated Onchocerca gutturosa involving LLCMK2 feeder cells at a concentration of 1.21*10e-8M at 2 h; in short: as §2
[6] = tested on: Onchocerca gutturosa; test: Mean motility score for treated Onchocerca gutturosa involving LLCMK2 feeder cells at a concentration of 1.21*10e-8M at 24 h; in short: as §2
[7] = tested on: Onchocerca gutturosa; test: Mean motility score for treated Onchocerca gutturosa involving LLCMK2 feeder cells at a concentration of 3.05*10e-9 M at 2.5 h
In short: (§3)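 Single male O. gutturosa worms (obtained following abattoir slaughter) per well in Eagle's MEM with 10% heat-inactivated fetal calf serum, penicillin, streptomycin, amphotericin B and bicarbonate, over LLCMK2 feeder cells, 5% CO2 in air. Drug dissolved in DMSO; controls received matched DMSO ≤0.016%. Motility scored 0 (immotile) to 10 (maximum control activity) every 30 min to 4.5 h, then days 1, 2, 3, 4, 7.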

[8] = tested on: Onchocerca gutturosa; test: Mean motility score for treated Onchocerca gutturosa involving LLCMK2 feeder cells at a concentration of 1.21*10e-8M at 72 h; in short: as §2
[9] = tested on: Onchocerca gutturosa; test: Mean motility score for treated Onchocerca gutturosa involving LLCMK2 feeder cells at a concentration of 1.94*10e-7M at 1 h; in short: as §2
[10] = tested on: Onchocerca gutturosa; test: Mean motility score for treated Onchocerca gutturosa involving LLCMK2 feeder cells at a concentration of 1.94*10e-7M at 48 h; in short: as §2
[11] = tested on: Onchocerca gutturosa; test: Mean motility score for treated Onchocerca gutturosa involving LLCMK2 feeder cells at a concentration of 1.94*10e-7M at 72 h; in short: as §2
[12] = tested on: Onchocerca gutturosa; test: Mean motility score for treated Onchocerca gutturosa involving LLCMK2 feeder cells at a concentration of 1.94*10e-7M at 96 h; in short: as §2
[13] = tested on: Onchocerca gutturosa; test: Mean motility score for treated Onchocerca gutturosa involving LLCMK2 feeder cells at a concentration of 1.95*10e-8 M at 4.5 h; in short: as §2
[14] = tested on: Onchocerca gutturosa; test: Mean motility score for treated Onchocerca gutturosa involving LLCMK2 feeder cells at a concentration of 1.95*10e-8 M at 48 h; in short: as §2
[15] = tested on: Onchocerca gutturosa; test: Mean motility score for treated Onchocerca gutturosa involving LLCMK2 feeder cells at a concentration of 3.05*10e-8 M at 1 h; in short: as §2
[16] = tested on: Onchocerca gutturosa; test: Colorimetric quantification of male Onchocerca gutturosa viability, expressed as % inhibition of formazan formation at 3.05*10e-9 M conc. by using tetrazolium Dye MTT assay
In short: (§4)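 Single intact male O. gutturosa, cultured with LLCMK2 feeder cells in MEM + 10% heat-inactivated FCS (5% CO2), drug added from DMSO (≤0.016% DMSO in controls). MTT read after 168 h: worm in 0.5 mg/mL MTT, 30 min at 36.5 °C, formazan solubilized in DMSO 1 h at room temperature, absorbance 490 nm vs DMSO blank.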

[17] = tested on: Onchocerca gutturosa; test: Colorimetric quantification of male Onchocerca gutturosa viability, expressed as % inhibition of formazan formation at 4.88*10e-8M conc. by using tetrazolium Dye MTT assay; in short: as §4
[18] = tested on: Onchocerca gutturosa; test: Mean motility score for treated Onchocerca gutturosa involving LLCMK2 feeder cells at a concentration of 4.88*10e-8M at 1 h; in short: as §3
[19] = tested on: Onchocerca gutturosa; test: Mean motility score for treated Onchocerca gutturosa involving LLCMK2 feeder cells at a concentration of 4.88*10e-8M at 1.5 h; in short: as §3
[20] = tested on: Onchocerca gutturosa; test: Mean motility score for treated Onchocerca gutturosa involving LLCMK2 feeder cells at a concentration of 4.88*10e-8M at 2.5 h; in short: as §3
[21] = tested on: Onchocerca gutturosa; test: Mean motility score for treated Onchocerca gutturosa involving LLCMK2 feeder cells at a concentration of 4.88*10e-8M at 4.5 h; in short: as §3
[22] = tested on: Onchocerca gutturosa; test: Mean motility score for treated Onchocerca gutturosa involving LLCMK2 feeder cells at a concentration of 4.88*10e-8M at 48 h; in short: as §3
[23] = tested on: Onchocerca gutturosa; test: Mean motility score for treated Onchocerca gutturosa involving LLCMK2 feeder cells at a concentration of 5*10e-5 M at 168 h; in short: as §3
[24] = tested on: Onchocerca gutturosa; test: Mean motility score for treated Onchocerca gutturosa involving LLCMK2 feeder cells at a concentration of 1.95*10e-8 M at 3 h; settings: in the assay text read “1.95*10e-7 M” for “1.95*10e-8 M”; in short: as §2
[25] = tested on: Onchocerca gutturosa; test: Mean motility score for treated Onchocerca gutturosa involving LLCMK2 feeder cells at a concentration of 3.1*10e-6 M at 48 h; in short: as §3
[26] = tested on: Onchocerca gutturosa; test: Mean motility score for treated Onchocerca gutturosa involving LLCMK2 feeder cells at a concentration of 3.1*10e-6 M at 96 h; in short: as §3
[27] = tested on: Onchocerca gutturosa; test: Mean motility score for treated Onchocerca gutturosa involving LLCMK2 feeder cells at a concentration of 1.95*10e-8 M at 168 h; in short: as §2
[28] = tested on: Onchocerca gutturosa; test: Mean motility score for treated Onchocerca gutturosa involving LLCMK2 feeder cells at a concentration of 1.95*10e-8 M at 24 h; in short: as §2
[29] = tested on: Onchocerca gutturosa; test: Mean motility score for treated Onchocerca gutturosa involving LLCMK2 feeder cells at a concentration of 3.1*10e-6 M at 1.5 h; in short: as §3
[30] = tested on: Onchocerca gutturosa; test: Mean motility score for treated Onchocerca gutturosa involving LLCMK2 feeder cells at a concentration of 3.1*10e-6 M at 24 h; in short: as §3
[31] = tested on: Onchocerca gutturosa; test: Mean motility score for treated Onchocerca gutturosa involving LLCMK2 feeder cells at a concentration of 3.1*10e-6 M at 3 h; in short: as §3
[32] = tested on: Onchocerca gutturosa; test: Mean motility score for treated Onchocerca gutturosa involving LLCMK2 feeder cells at a concentration of 3.1*10e-6 M at 3.5 h; in short: as §3
[33] = tested on: Onchocerca gutturosa; test: Mean motility score for treated Onchocerca gutturosa involving LLCMK2 feeder cells at a concentration of 1.95*10e-8 M at 1 h; in short: as §2

Compound: C/C(=N\NC(S)=Nc1ccccc1N)c1ccccn1
- Suppression [1]: 100%
- Suppression [2]: 100%
- Motility [3]: 9
- Motility [4]: 4.3
- Motility [5]: 3.3
- Motility [6]: 9
- Motility [7]: 7.5
- Motility [8]: 6.8
- Motility [9]: 9.8
- Motility [10]: 4
- Motility [11]: 1.5
- Motility [12]: 1.8

Compound: C/C(=N\NC(=S)N1CCCCCC1)c1ccccn1
- Motility [13]: 9.5
- Motility [14]: 2.5
- Motility [15]: 9
- Inhibition [16]: 19.5%
- Inhibition [17]: 31.7%
- Motility [18]: 9
- Motility [19]: 8.5
- Motility [20]: 8.3
- Motility [21]: 9.8
- Motility [22]: 4
- Motility [23]: 0
- Motility [24]: 10
- Motility [25]: 2.8
- Motility [26]: 0
- Motility [27]: 0
- Motility [28]: 8
- Motility [29]: 9.8
- Motility [30]: 4
- Motility [31]: 9.3
- Motility [32]: 9
- Motility [33]: 9.5
